Assay results as given in PMC12479363 (Nature Immunology, 2025).
Structures can show the parent of a compound that is named as a salt. No end group written: not given here. *: point of attachment. Biotin = O=C1N[C@H]2[C@H](CS[C@H]2CCCCC(=O)*)N1; Ahx = NCCCCCC(=O)O

Assays:
[1] = tested on: LPS-induced sepsis in mice; assay: Severe LPS; format: in vivo, mouse; details: at 5 h, n = 10; for plasma IL-1β levels: vs saline
[2] = tested on: LPS-induced sepsis in mice; assay: Moderate LPS; format: in vivo, mouse; details: at 6 h, n = 10; for plasma IL-1β levels: vs saline
Procedure, shortened: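 Sepsis was induced in wild-type mice (8–10 weeks, mixed sex) with LPS (O55:B5) 25 mg per kg i.p. At 5 h after LPS they received saline or test peptide 2 mg per kg i.v. Reference pore inhibitors were given i.p. Plasma IL-1β was measured by ELISA every 3 h up to 48 h.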

[3] = tested on: LPS-induced sepsis in mice; assay: Low-dose LPS; format: in vivo, mouse; details: for plasma IL-1β levels: mild sepsis, at 24 h, vs saline, n = 10
Procedure, shortened: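 C57BL/6J and Gsdmd−/− mice (8–10 weeks, 50:50 female:male) were randomized, unblinded, and given LPS (O55:B5) 15 mg per kg i.p. At 16 h they received saline or test peptide 1 mg per kg i.v. Blood AST, BUN, ALT and CK were measured at day 2 (n = 6). Plasma IL-1β was measured by ELISA (n = 10).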

[4] = tested on: human blood leukocytes; assay: Pyroptosis in human whole blood; format: cell-based; details: DSF vs PBS, LPS + nigericin-treated blood, 1 h
[5] = tested on: BMDMs; assay: Cell membrane repair: CHMP4–GFP puncta and Annexin V; format: cell-based, mouse; details: 2 mM EDTA + 15 µM SK56, LPS + nigericin
[6] = molecular target: T1, pyroptotic cytomembranes, which contain GSDMD-NT pores (Homo sapiens, UniProt P57764); assay: Biolayer interferometry, pyroptotic cytomembranes; format: binding
T1 sequence (P57764 1-275 limits assumed): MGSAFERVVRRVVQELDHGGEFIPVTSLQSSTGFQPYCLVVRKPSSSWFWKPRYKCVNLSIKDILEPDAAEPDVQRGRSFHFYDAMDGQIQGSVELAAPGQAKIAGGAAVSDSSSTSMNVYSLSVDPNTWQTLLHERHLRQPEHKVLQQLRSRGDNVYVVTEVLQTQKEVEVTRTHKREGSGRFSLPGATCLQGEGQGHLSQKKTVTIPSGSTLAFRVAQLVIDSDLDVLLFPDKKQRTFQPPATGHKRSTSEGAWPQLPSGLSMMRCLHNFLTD

Compound	organ damage markers in the plasma [1]	plasma IL-1β levels [1]	organ damage markers in the plasma [2]	plasma IL-1β levels [2]	plasma IL-1β levels [3]	secretion of IL-1β and IL-18 [4]	proportion of Annexin V+ BMDMs [5]	blood biochemical markers (AST, BUN, ALT and CK) ([3]; LPS 15 mg/kg, treatment at 16 h, day 2, vs saline-treated WT mice, n = 6)	Kd [6] [µM]
COC(=O)/C=C/C(=O)OC [DMF, dimethyl fumarate]	lowered levels of organ damage markers	reduced plasma IL-1β levels	lowered levels of organ damage markers	reduced plasma IL-1β levels	reduced plasma IL-1β levels				
CCN(CC)C(=S)SSC(=S)N(CC)CC [DSF, disulfiram]	failed to suppress BUN but inhibited the other three organ damage markers	reduced plasma IL-1β levels		reduced plasma IL-1β levels	reduced plasma IL-1β levels	completely blocked			
O=C(O)CN(CCN(CC(=O)O)CC(=O)O)CC(=O)O [EDTA]							restored the proportion of Annexin V^+ BMDMs to the level seen in BMDMs without SK56 treatment		
COc1nccnc1NS(=O)(=O)c1ccc(NC(=O)/C=C/c2ccc([N+](=O)[O-])s2)cc1 [NSA, necrosulfonamide]	lowered levels of organ damage markers	had no effect	lowered levels of organ damage markers					inhibited AST, BUN, ALT and CK	
{Biotin-Ahx-Ahx}-SLEEFAKRVVEELVKEFNLDKRQESYLEMSALIQAQMGISERIIEIVLRHAAQTLK [Biotinylated SK56]									0.0109
